The record followed here is ChEMBL document CHEMBL4819075, “Discovery of a potent, selective, and covalent ZAP-70 kinase inhibitor” (Eur J Med Chem, 2021).

SMILES strings stand for the structures. Calls of active or inactive are those of the source. The calls are words filed in the database; no cut-off is given here.

Test [1] addresses Tyrosine-protein kinase BTK (Homo sapiens, UniProt Q06187). Kind of test: Inhibition of BTK (unknown origin).
Test [2] concerns the target Tyrosine-protein kinase SYK (Homo sapiens, UniProt P43405). Kind of test: Inhibition of N-terminal GST-fused human recombinant full length SYK (1 to 635 residues) expressed in baculovirus-infected Sf21 cells using FAM-22 peptide as substrate preincubated with enzyme for 10 mins followed by substrate addition for 30 mins in presence of ATP by caliper mobility shift assay.

The nature of test [3]: Inhibition of anti-CD3/CD28 antibodies-stimulated BALB/c mouse CD4+ T cell activation assessed as frequency of CD4+/CD69+ T cells at 200 nM measured after 24 hrs by flow cytometric analysis (reference value: 2.51%). Format: functional, CD4+ve Th. More on the design: scale not given: the % may be the effect or the level left. In a few lines:
(§1)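 Purified BALB/c splenic CD4+ T cells (negative selection) stimulated with anti-CD3 plus anti-CD28 in RPMI 1640/10% FBS with compound for 24 or 48 h. Cells Fc-blocked with anti-CD16/CD32, then stained with FITC-CD3, PE-CD25, APC-CD4 and BV421-CD69. Analyzed by flow cytometry. Data as mean ± SD; one-way ANOVA with Dunnett's test.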
Background: In flow cytometry, cells or beads pass a laser one at a time.

The target in test [4] is Tyrosine-protein kinase Lck (Homo sapiens, UniProt P06239). The test is described as follows: Inhibition of LCK (unknown origin).
The target of test [5] is T1, Tyrosine-protein kinase ITK/TSK (Homo sapiens, UniProt Q08881).
T1 sequence (Q08881 whole entry): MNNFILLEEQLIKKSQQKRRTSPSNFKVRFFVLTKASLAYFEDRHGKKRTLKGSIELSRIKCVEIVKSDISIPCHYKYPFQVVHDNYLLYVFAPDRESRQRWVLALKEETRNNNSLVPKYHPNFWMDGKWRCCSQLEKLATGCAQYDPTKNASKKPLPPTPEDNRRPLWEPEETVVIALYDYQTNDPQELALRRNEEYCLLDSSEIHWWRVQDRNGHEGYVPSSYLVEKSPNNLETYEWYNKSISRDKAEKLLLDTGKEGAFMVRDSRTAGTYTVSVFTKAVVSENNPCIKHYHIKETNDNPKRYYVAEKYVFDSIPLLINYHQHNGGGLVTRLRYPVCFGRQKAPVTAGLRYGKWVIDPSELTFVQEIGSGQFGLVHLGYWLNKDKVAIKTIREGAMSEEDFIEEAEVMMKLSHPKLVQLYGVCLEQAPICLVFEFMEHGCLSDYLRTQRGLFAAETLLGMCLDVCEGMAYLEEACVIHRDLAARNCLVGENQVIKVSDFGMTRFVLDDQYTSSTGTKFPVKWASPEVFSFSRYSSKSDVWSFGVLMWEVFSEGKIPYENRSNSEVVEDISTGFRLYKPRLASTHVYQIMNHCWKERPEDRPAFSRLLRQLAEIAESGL
Kind of test: Inhibition of ITK (unknown origin).

Test [6] is described as follows: Inhibition of anti-CD3/CD28 antibodies-stimulated BALB/c mouse CD4+ T cell proliferation at 400 nM measured after 48 hrs by [3H]thymidine incorporation based beta scintillation counting analysis. It counts as functional. The following applies: CD4+ve Th. In a few lines:
(§2)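 Purified BALB/c splenic CD4+ T cells stimulated with anti-CD3 plus anti-CD28 in RPMI 1640/10% FBS with compound (DMSO stock diluted in medium). After 48 h, cultures pulsed with [³H]thymidine 0.5 µCi/well. Incorporated radioactivity counted by beta scintillation.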

Test [7] relates to CD4+ve Th. Kind of test: Inhibition of anti-CD3/CD28 antibodies-stimulated BALB/c mouse CD4+ T cell division measured after 72 hrs by CFSE-labeled flow cytometry. The following applies: dose 100-400 nM. Format: functional, tissue-based. A digest of the protocol: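 Purified BALB/c CD4+ T cells labeled with CFSE at 37 °C for 5 min and washed in RPMI 1640/20% FBS. Cells cultured with anti-CD3 ([…]) plus anti-CD28 ([…]) in RPMI 1640/10% FBS with compound for 72 h. Division read as CFSE dilution by flow cytometry.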

Test [8] in a line: Inhibition of anti-CD3/CD28 antibodies-stimulated BALB/c mouse CD4+ T cell activation assessed as frequency of CD4+/CD69+ T cells at 400 nM measured after 24 hrs by flow cytometric analysis (reference value: 2.51%). It counts as functional, CD4+ve Th. More on the design: scale not given: the % may be the effect or the level left. A digest of the protocol:
as §1

Test [9] can be described thus: Inhibition of anti-CD3/CD28 antibodies-stimulated BALB/c mouse CD4+ T cell activation assessed as frequency of CD4+/CD69+ T cells at 400 nM measured after 48 hrs by flow cytometric analysis (reference value: 14.9%). Format: functional, CD4+ve Th. More on the design: scale not given: the % may be the effect or the level left. A digest of the protocol: as §1
A short description of test [10]: Inhibition of anti-CD3/CD28 antibodies-stimulated BALB/c mouse CD4+ T cell activation assessed as frequency of CD4+/CD69+ T cells at 200 nM measured after 48 hrs by flow cytometric analysis (reference value: 14.9%). Format: functional, CD4+ve Th. More on the design: scale not given: the % may be the effect or the level left. In a few lines:
as §1

The target in test [11] is T2, Tyrosine-protein kinase ZAP-70 (Homo sapiens, UniProt P43403).
T2 sequence (P43403 whole entry): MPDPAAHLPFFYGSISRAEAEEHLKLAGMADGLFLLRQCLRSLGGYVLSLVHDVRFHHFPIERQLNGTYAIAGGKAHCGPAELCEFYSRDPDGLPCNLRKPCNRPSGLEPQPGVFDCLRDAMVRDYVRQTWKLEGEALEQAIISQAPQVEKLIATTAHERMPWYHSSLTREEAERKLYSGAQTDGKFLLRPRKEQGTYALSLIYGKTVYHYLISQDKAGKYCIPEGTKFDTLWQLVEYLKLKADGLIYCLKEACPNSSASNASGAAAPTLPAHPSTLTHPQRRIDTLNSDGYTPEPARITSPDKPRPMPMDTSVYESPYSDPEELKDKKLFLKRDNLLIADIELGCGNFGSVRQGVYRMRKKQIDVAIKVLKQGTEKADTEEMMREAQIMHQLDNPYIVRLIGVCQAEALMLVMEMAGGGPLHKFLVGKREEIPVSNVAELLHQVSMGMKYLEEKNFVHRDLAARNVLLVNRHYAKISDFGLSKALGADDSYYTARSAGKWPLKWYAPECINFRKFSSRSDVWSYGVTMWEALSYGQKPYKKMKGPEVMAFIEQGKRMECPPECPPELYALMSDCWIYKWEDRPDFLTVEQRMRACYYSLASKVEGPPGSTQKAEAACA
The test is described as follows: Inhibition of N-terminal GST-fused human recombinant full length ZAP70 (1 to 619 residues) expressed in baculovirus-infected Sf21 cells using FAM-22 peptide as substrate preincubated with enzyme for 10 mins followed by substrate addition for 30 mins in presence of ATP by caliper mobility shift assay.

In test [12] the target is Non-receptor tyrosine-protein kinase TYK2 (Homo sapiens, UniProt P29597). Kind of test: Inhibition of TYK2 (unknown origin).
The test system of test [13] is CD4+ve Th. Kind of test: Inhibition of anti-CD3/CD28 antibodies-stimulated BALB/c mouse CD4+ T cell activation assessed as reduction in CD25 expression measured after 24 to 48 hrs by flow cytometric analysis. The note with it: time 24-48 hrs. It counts as functional, tissue-based. In a few lines:
as §1

The nature of test [14]: Inhibition of anti-CD3/CD28 antibodies-stimulated BALB/c mouse CD4+ T cell activation assessed as frequency of CD4+/CD69+ T cells at 100 nM measured after 24 hrs by flow cytometric analysis (reference value: 2.51%). It counts as functional, CD4+ve Th. Details: scale not given: the % may be the effect or the level left. In a few lines:
as §1

Test [15] has as its target Proto-oncogene tyrosine-protein kinase Src (Homo sapiens, UniProt P12931). The test is described as follows: Inhibition of SRC (unknown origin).
The target in test [16] is Tyrosine-protein kinase HCK (Homo sapiens, UniProt P08631). The test is described as follows: Inhibition of HCK (unknown origin).
Test [17] deals with Tyrosine-protein kinase ABL1 (Homo sapiens, UniProt P00519). Kind of test: Inhibition of ABL (unknown origin).
The test system of test [18] is CD4+ve Th. The test is described as follows: Inhibition of anti-CD3/CD28 antibodies stimulated-IL-4 production in BALB/c mouse CD4+ T cells at 100 to 400 nM measured after 48 hrs by ELISA. It counts as functional, cell-based. The note with it: dose 100-400 nM. In a few lines: (§3)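 Supernatants of BALB/c splenic CD4+ T cells, purified by immunomagnetic negative selection (>98% purity). Cells stimulated with anti-CD3 (5 µg/ml) plus anti-CD28 (2 µg/ml) in RPMI 1640 with 10% FBS and penicillin/streptomycin at 37 °C, 5% CO₂. Compound is given from DMSO stock diluted in medium at increasing concentrations for 48 h. Mouse IFN-γ or IL-4 measured by ELISA kit.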

The subject of test [19] is CD4+ve Th. The test is described as follows: Inhibition of anti-CD3/CD28 antibodies-stimulated BALB/c mouse CD4+ T cell proliferation measured after 48 hrs by [3H]thymidine incorporation based beta scintillation counting analysis. It counts as functional, tissue-based. The note with it: dose 100-400 nM. A digest of the protocol: as §2
For orientation: Dividing cells build labelled thymidine or BrdU into new DNA.

Test [20] has as its target Tyrosine-protein kinase JAK1 (Homo sapiens, UniProt P23458). The test is described as follows: Inhibition of JAK1 (unknown origin).
Test [21] addresses Tyrosine-protein kinase JAK2 (Homo sapiens, UniProt O60674). The test is described as follows: Inhibition of JAK2 (unknown origin).
The subject of test [22] is CD4+ve Th. Kind of test: Inhibition of anti-CD3/CD28 antibodies stimulated-IFN-gamma production in BALB/c mouse CD4+ T cells at 100 to 400 nM measured after 48 hrs by ELISA. Format: functional, cell-based. The following applies: dose 100-400 nM. A digest of the protocol:
as §3
For orientation: In an ELISA, binding on a coated surface is turned into a signal by an enzyme label.

Test [23] concerns the target T3, Tyrosine-protein kinase ZAP-70 (Homo sapiens) (UniProt P43403).
T3 sequence (whole entry): T2 sequence (P43403 whole entry)
Kind of test: Covalent binding affinity at C346 residue of N-terminal GST-fused human recombinant full length ZAP70 (1 to 619 residues) expressed in baculovirus-infected Sf21 cells at 55 nM preincubated for 5 mins followed by DTT challenge for 10 mins and measured after 18 hrs following trypsin digestion by mass spectrometry. The note with it: time 1095.0 min. A digest of the protocol: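 Recombinant ZAP-70 at 75 nM final in assay buffer (0.01% Triton X-100, 50 mM HEPES, 5 mM MgCl₂, 1 mM MnCl₂). Compound added to 55 nM final and incubated 5 min at 28 °C. DTT then added to 2 mM final for 10 min at room temperature. Trypsin digestion at 37 °C for 18 h, stopped with TFA, C18 desalting. Modified sites mapped by nano-LC–MS/MS.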

Test [24] can be described thus: Inhibition of anti-CD3/CD28 antibodies-stimulated BALB/c mouse CD4+ T cell activation assessed as frequency of CD4+/CD69+ T cells at 100 nM measured after 48 hrs by flow cytometric analysis (reference value: 14.9%). Format: functional, CD4+ve Th. Details: scale not given: the % may be the effect or the level left. In a few lines: as §1

Chain of Tyrosine-protein kinase ABL1 (P00519 whole entry): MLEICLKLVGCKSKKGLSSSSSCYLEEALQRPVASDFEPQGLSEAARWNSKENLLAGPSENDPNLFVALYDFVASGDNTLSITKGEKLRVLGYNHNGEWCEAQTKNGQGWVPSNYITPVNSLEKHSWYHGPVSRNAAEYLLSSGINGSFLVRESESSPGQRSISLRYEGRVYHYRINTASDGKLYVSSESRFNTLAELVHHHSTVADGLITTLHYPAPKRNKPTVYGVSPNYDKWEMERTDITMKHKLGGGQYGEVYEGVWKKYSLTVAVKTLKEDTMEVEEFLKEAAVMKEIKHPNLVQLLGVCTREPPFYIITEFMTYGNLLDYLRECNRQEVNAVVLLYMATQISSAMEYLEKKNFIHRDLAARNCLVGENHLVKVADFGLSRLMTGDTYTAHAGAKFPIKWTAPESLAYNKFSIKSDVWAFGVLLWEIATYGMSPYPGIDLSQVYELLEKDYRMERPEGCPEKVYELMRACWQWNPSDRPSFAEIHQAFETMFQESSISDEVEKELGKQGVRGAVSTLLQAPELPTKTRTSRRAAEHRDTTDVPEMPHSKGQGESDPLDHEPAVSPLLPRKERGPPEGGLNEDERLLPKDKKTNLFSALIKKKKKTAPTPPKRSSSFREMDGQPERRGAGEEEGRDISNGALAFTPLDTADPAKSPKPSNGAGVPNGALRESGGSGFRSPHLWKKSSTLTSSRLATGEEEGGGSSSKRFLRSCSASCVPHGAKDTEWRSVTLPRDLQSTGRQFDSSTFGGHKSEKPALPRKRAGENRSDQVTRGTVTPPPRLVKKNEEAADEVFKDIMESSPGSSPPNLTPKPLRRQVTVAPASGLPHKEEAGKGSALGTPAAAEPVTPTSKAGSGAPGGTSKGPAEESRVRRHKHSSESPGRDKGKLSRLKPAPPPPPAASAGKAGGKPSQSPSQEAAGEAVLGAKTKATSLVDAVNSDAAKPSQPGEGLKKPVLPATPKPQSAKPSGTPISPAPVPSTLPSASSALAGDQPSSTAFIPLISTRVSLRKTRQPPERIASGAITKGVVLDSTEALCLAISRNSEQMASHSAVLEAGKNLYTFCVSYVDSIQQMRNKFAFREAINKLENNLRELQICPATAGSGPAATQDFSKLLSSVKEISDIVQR
Chain of Tyrosine-protein kinase Lck (P06239 whole entry): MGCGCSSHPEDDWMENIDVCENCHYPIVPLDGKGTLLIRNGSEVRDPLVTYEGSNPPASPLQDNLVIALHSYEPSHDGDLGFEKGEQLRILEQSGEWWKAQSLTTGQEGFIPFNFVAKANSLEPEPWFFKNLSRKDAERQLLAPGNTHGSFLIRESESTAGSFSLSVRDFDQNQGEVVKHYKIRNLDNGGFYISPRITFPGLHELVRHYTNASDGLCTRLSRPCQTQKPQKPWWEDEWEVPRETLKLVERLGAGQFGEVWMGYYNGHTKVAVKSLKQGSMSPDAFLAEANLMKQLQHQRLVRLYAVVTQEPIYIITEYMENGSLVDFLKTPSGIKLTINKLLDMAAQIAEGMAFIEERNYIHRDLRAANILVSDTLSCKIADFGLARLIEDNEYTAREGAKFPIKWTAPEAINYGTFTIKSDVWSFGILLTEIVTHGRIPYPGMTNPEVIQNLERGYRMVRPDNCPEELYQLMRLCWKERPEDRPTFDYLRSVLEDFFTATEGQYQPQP
Chain of Tyrosine-protein kinase HCK (P08631 whole entry): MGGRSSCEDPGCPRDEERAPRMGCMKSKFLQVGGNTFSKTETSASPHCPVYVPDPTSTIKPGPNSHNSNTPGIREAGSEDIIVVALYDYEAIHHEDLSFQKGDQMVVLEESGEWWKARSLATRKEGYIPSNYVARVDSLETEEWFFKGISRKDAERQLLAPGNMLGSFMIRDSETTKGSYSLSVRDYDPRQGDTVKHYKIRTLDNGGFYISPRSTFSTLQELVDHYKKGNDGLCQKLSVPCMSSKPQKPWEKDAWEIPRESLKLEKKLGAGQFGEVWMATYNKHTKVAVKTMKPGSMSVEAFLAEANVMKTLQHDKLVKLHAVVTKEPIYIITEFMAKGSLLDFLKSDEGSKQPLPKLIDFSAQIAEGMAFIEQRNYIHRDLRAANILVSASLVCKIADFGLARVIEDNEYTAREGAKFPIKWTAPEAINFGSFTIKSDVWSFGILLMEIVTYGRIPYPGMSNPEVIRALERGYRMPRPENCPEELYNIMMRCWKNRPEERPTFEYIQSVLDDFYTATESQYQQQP
Chain of Tyrosine-protein kinase JAK2 (O60674 whole entry): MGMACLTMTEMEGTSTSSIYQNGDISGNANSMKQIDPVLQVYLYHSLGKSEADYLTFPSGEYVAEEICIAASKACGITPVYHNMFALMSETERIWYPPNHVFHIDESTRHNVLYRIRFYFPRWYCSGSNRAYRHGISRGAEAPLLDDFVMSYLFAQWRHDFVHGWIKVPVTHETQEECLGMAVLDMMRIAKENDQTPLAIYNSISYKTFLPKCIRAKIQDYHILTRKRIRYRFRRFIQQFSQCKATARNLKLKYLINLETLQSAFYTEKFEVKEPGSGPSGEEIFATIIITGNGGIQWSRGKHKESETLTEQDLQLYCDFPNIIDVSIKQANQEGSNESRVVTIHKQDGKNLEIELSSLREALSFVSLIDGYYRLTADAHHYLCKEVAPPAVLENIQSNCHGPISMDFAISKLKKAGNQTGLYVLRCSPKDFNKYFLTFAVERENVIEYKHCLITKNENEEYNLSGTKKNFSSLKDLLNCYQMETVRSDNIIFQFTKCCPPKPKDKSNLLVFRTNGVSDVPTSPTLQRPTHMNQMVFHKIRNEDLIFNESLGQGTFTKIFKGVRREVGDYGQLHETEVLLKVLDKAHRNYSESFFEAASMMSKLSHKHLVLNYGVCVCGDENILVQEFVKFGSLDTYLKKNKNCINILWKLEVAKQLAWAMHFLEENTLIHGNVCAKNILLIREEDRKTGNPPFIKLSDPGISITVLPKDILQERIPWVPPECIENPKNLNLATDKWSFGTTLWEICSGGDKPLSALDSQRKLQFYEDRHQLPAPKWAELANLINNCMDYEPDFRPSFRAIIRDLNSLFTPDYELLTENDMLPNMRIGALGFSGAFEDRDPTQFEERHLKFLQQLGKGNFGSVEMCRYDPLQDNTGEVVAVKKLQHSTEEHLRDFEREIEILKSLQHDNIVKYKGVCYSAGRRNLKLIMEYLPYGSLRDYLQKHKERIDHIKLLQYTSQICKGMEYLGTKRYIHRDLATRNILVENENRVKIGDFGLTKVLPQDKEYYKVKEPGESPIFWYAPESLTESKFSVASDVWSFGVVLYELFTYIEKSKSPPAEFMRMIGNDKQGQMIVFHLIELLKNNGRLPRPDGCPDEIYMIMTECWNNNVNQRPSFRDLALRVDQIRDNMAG
Chain of Tyrosine-protein kinase BTK (Q06187 whole entry, the tested form may be a part): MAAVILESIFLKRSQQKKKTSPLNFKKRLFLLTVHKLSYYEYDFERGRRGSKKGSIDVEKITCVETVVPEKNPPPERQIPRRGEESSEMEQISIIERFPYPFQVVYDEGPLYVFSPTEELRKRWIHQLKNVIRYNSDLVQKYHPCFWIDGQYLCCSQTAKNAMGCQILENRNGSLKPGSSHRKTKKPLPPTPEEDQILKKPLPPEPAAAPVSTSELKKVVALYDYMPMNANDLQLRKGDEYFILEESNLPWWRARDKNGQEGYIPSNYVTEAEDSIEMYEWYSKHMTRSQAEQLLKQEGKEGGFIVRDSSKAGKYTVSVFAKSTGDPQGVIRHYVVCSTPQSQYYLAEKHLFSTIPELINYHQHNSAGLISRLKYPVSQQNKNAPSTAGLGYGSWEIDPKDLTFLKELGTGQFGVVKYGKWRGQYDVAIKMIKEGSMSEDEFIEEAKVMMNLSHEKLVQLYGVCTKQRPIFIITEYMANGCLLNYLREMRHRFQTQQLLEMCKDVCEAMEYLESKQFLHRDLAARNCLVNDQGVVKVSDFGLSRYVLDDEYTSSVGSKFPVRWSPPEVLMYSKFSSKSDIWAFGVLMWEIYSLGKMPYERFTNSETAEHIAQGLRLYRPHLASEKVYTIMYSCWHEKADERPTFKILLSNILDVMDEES
Chain of Proto-oncogene tyrosine-protein kinase Src (P12931 2-536 limits assumed): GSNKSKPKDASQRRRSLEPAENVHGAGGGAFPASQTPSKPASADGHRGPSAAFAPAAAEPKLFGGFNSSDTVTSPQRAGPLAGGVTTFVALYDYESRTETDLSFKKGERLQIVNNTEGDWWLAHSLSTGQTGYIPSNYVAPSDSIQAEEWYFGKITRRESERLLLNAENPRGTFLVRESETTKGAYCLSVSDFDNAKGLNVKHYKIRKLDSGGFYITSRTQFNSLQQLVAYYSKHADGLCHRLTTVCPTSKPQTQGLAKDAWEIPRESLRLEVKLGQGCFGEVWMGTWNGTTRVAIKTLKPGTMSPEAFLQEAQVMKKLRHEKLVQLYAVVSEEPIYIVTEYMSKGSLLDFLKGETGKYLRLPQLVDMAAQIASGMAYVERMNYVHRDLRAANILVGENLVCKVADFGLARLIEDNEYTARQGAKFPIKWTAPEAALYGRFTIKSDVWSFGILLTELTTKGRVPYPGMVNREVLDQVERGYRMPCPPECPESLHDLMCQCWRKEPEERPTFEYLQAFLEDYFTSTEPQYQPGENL

Broadly, the IC50 is the concentration needed to halve the response being measured. By inhibition is commonly meant the relative decrease from the control value, in per cent. Regarding `COc1cc(Nc2nc(NCc3cccc(NC(=O)CCl)c3)n3ccnc3c2C(N)=O)cc(OC)c1`, the IC50 was over 1 µM in [1]; over 1 µM in [2]; over 1 µM in test [4]; over 1 µM in test [5]; 0.055 µM in test [11]; over 1 µM in [12]. In addition, the IC50 in [15], in [16], in test [17], in test [20] and in test [21] was over 1 µM throughout. Moreover, the Activity amounted to 0.932% in [3]; 0.925% in test [8]; 3.64% in test [9]; 4.47% in [10]; 1.55% in [14]; 9.83% in test [24]. This molecule gave an inhibition at 0.4 µM in test [6] of 100%. Moreover, the inhibition entry in the test with CD4+ve Th [7] and with CD4+ve Th [19] was “Dose-Dependent Effect” throughout. Also, the inhibition entry in the test with CD4+ve Th [13], in the test with CD4+ve Th [18] and in the test on CD4+ve Th [22] was “Active” each time. Further, in test [23], the outcome was Active.
